Here are results for 4 compounds from publication PMC7825275 (Cancer chemotherapy and pharmacology, 2019).

The nature of data set [1]: Ultrafilterable carboplatin. It is filed as in vivo, human. In outline: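 Ultrafilterable platinum was measured by atomic absorption spectrophotometry in patient plasma. […] Plasma was spun at ~1,000 x g for 10 min and stored at −70°C or colder. Parameters were derived non-compartmentally. AUC targeting bias and precision were taken as mean prediction error and root mean squared prediction error. Cycles were compared by 2-sided exact Wilcoxon signed rank.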

Data set [2] has as its system patients with advanced solid tumors. It is filed as in vivo, human. The note with it: with veliparib 100 mg BID and carboplatin AUC 6. Put shortly: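 Standard 3+3 escalation with modified Fibonacci steps. Oral veliparib was given every 12 h on days 1–7 of 21-day cycles, with IV carboplatin/paclitaxel on day 3. For the first 46 patients, cycle 1 was chemotherapy alone and DLT was scored in cycle 2; afterwards all three agents were given in cycle 1, which was the DLT cycle. Growth factors were barred in cycles 1–2. MTD was the highest dose with ≤1/6 DLTs.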

Data set [3] in a line: Paclitaxel plasma pharmacokinetics. Type of data set: in vivo, human. The settings on record: cycle 1 (veliparib -) vs cycle 2 (veliparib +). Put shortly: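 Patient plasma from heparinized blood drawn pre-dose and at 0.5–24 h after start of IV paclitaxel infusion, in the chemotherapy-alone lead-in cycle and in the veliparib cycle (day 3). Samples were spun at ~1,000 x g for 10 min and plasma held at −70°C or colder. Quantitation was by LC-MS/MS with [13C6]-paclitaxel internal standard. Parameters were derived non-compartmentally and paired cycles compared by 2-sided exact Wilcoxon signed rank.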

Data set [4] relates to patients. The settings on record: days 1-5, with veliparib 10 mg bid; cited from earlier work.
The test system of data set [5] is patients with advanced solid tumors. Put plainly: Toxicity by grade. It is filed as in vivo, human. The settings on record: initial cycle of carboplatin and paclitaxel without veliparib. Put shortly:
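Adverse events were tabulated descriptively as maximum grade in three groups: the chemotherapy-only lead-in cycle, the first veliparib-containing cycle, and all cycles. CBC and serum chemistry including liver function tests were drawn weekly during cycles 1–2, then at the start of every cycle. Veliparib was oral, twice daily on days 1–7; carboplatin/paclitaxel were IV every 21 days.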

Take `N.N.O=C([O-])C1(C(=O)[O-])CCC1.[Pt+2]` [carboplatin]: in data set [1] (cycle 1 (veliparib -) vs cycle 2 (veliparib +)), the “Carboplatin exposure, effect of the presence of veliparib or veliparib dose” value is “not impacted”. Further, in data set [1] (in the absence of veliparib), the “ME as % of AUC 6 mg•min/mL” value was 31% and the “RMSE as % of AUC 6 mg•min/mL” value turned out to be 57%. In addition, in data set [1] (in the presence of veliparib), the “ME as % of AUC 6 mg•min/mL” value is 22% and the “RMSE as % of AUC 6 mg•min/mL” value came out at 45%.
For `CC(=O)O[C@H]1C(=O)[C@@]2(C)[C@H]([C@H](OC(=O)c3ccccc3)[C@]3(O)C[C@H](OC(=O)[C@H](O)[C@@H](NC(=O)c4ccccc4)c4ccccc4)C(C)=C1C3(C)C)[C@]1(OC(C)=O)CO[C@@H]1C[C@@H]2O` [paclitaxel], the “MTD and RP2D, paclitaxel dose” value in data set [2] turned out to be 200 mg/m^2. The “paclitaxel exposure, effect of the presence of veliparib or veliparib dose” value in data set [3] was “not impacted”.
`CC[C@@]1(O)C(=O)OCc2c1cc1n(c2=O)Cc2cc3c(CN(C)C)c(O)ccc3nc2-1` [topotecan]: the “MTD, topotecan dose” value in data set [4] is recorded as 0.6 mg.
Take carboplatin and paclitaxel: in data set [5], the “neutropenia grade 3” value is reported as 20%; the “neutropenia grade 4” value is 24%; the “neutropenia, % of patients” value was found to be 56%.
